Assay results collected from several papers.
Lines come from different studies, so protocols differ.
Target: Vascular endothelial growth factor receptor 3 (FLT4, Homo sapiens, UniProt P35916)

Cc1cnn2ncc(-c3ccnc(N(C)C)n3)c2c1  remaining binding (binding; 1 µM): 100%
O=C(NCCCN1CCOCC1)c1ccc(Nc2ncc(Cl)c(-c3ccc(Cl)s3)n2)cc1  remaining binding (binding, competition with immobilised ligand; 1 µM): 0.7%
Cc1nc(C2CCN(C(=O)c3ccc(OC(F)(F)F)cc3N)CC2)c2ncc(N3CCN(C)CC3)cc2n1  remaining binding (cell-free assay, competition with immobilised ligand; 1 µM): 75%
F[C@@H]1CCN(c2nccc(-c3cnn4ncccc34)n2)C1  remaining binding (binding; 1 µM): 90%
CNCc1ccccc1-c1csc([C@H](C)Nc2nc(C)nc3cc(OC)c(OC)cc23)c1  remaining binding (cell-free assay, competition with immobilised ligand; 1 µM): 100%
N[C@H]1CCN(c2nccc(-c3cnn4ncccc34)n2)C1  remaining binding (binding; 1 µM): 92%
FC(F)(F)Oc1cccc(-c2cnc3ccc(-c4ccncc4)nn23)c1  remaining binding (cell-free assay, competition with immobilised ligand; 5 µM): 84%
Cc1cnc(Nc2ccc(C(=O)N3CCC(N4CCCC4)CC3)cc2)nc1-c1cc2ccccc2s1  remaining binding (binding, competition with immobilised ligand; 1 µM): 0.4%
COc1cnc(Nc2cccc(S(N)(=O)=O)c2)nc1N1CCN(c2ccccc2)CC1  remaining binding (binding, competition with immobilised ligand; 1 µM): 85%
Nc1ncc2c(n1)-c1c([nH]c3ccc(C#CC4CC4)cc13)CCCC2  remaining binding (binding, competition with immobilised ligand; 1 µM): 100%
O=C(Nc1c[nH]nc1C(=O)NC1CCNCC1)c1cc(F)cc(F)c1  remaining binding (binding, competition with immobilised ligand; 1 µM): 100%
C=CC(=O)Nc1cccc(CN2C(=O)N(c3c(Cl)c(OC)cc(OC)c3Cl)Cc3cnc(NCCCCN(CC)CC)nc32)c1  remaining binding (cell-free assay, competition with immobilised ligand; 10 µM): 0.2%
C[C@@H]1CN(c2cc(-c3nn(C)c4ccc(OC5(C)CC5)cc34)ncn2)C[C@H](C)O1  remaining binding (cell-free assay, competition with immobilised ligand; 1 µM): 85%
CN(C)c1ncc(F)c(-c2cnn3ncccc23)n1  remaining binding (binding; 1 µM): 86%
O=C(c1ccc(Nc2ncc(Cl)c(-c3ccc(Cl)s3)n2)cc1)N1CCC(N2CCCC2)CC1  remaining binding (binding, competition with immobilised ligand; 1 µM): 0.15%
CCc1ccccc1C(=O)Nc1n[nH]c2c(C)c(F)c(C3C(C#N)=C(C)N(C)C(C)=C3C#N)cc12  remaining binding (cell-free assay, competition with immobilised ligand; 1 µM): 85%
C[C@@H]1CCN(c2nccc(-c3cnn4ncccc34)n2)C1  remaining binding (binding; 1 µM): 100%
Cc1cc(C)c(-n2ccn3nc(-c4cccnc4)cc23)cc1NC(=O)c1cc(C#N)cc(S(F)(F)(F)(F)F)c1  remaining binding (cell-free assay, competition with immobilised ligand; 0.1 µM): 77.6%
c1cncc(-c2cccc(Nc3nccc(NC4CCCCC4)n3)c2)c1  remaining binding (binding, competition with immobilised ligand; 10 µM): 18%
CCCOc1ccc([C@@H]2[C@@H](C(=O)O)[C@H](c3ccc4c(c3)OCO4)CN2CC(=O)Nc2c(CC)cccc2CC)cc1  remaining binding (cell-free assay, competition with immobilised ligand; 1 µM): 100%
COc1ncc2cc3ccccc3nc2c1C#N  remaining binding (cell-free assay, competition with immobilised ligand; 5 µM): 96%
COc1ccnn2ncc(-c3ccnc(N(C)C)n3)c12  remaining binding (binding; 1 µM): 100%
CC(=O)c1c(NS(C)(=O)=O)c2cc(-c3ccc(Cl)cc3)c(-c3ccc(Cl)cc3Cl)nc2n(C)c1=O  remaining binding (cell-free assay, competition with immobilised ligand; 1 µM): 100%
